The results in this text go back to ChEMBL document CHEMBL1128667 (J Med Chem, 1995).

One assay has as its target Mu-type opioid receptor (Rattus norvegicus, UniProt P33535). As to the kind of experiment: Ability to inhibit [3H]DAMGO binding to rat brain Opioid receptor mu 1. In short, it runs like this:
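Rat brain membranes labelled with [3H]DAMGO (1-3 nM), 4 h at 25 °C in 50 mM Tris-HCl pH 7.4 with protease inhibitor cocktail. Nonspecific with 20 μM levallorphan. 8–10 concentrations, run twice; dilutions in Tris with 1 mg/mL BSA, 1 mM stocks in Tris containing 10% DMSO/5% Emulphor. IC50 and slope factor from curve fitting.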

Assay [1] deals with Delta-type opioid receptor (Rattus norvegicus, UniProt P33533). In words: Ability to inhibit [3H]DADLE binding to rat brain delta receptor. In short, it runs like this:
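[3H]DADLE (1.7-2.5 nM) on rat brain membranes, 3-4 h at 25 °C in 10 mM Tris-HCl pH 7.4 with 100 mM choline chloride, 3 mM MnCl2, 100 nM DAMGO blocking μ sites, and protease inhibitors. Nonspecific with 20 μM levallorphan. 8–10 concentrations, run twice; dilutions in Tris/1 mg/mL BSA. IC50 and slope factor from curve fitting.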

Assay [2] deals with Kappa-type opioid receptor (Cavia porcellus, UniProt P41144). As to the kind of experiment: Ability to inhibit [3H]U-69593 binding to guinea pig Opioid receptor kappa 1. The essentials: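 Guinea pig brain membranes depleted of μ and δ sites by BIT/FIT pretreatment, labelled with [3H]U69,593 (1.2-2.3 nM), 4-6 h at 25 °C in 50 mM Tris-HCl pH 7.4 with protease inhibitors and 1 μg/mL captopril. Nonspecific with 1 μM U69,593. 8–10 concentrations, run twice; IC50 and slope factor from curve fitting.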
Chain of Kappa-type opioid receptor (P41144 whole entry): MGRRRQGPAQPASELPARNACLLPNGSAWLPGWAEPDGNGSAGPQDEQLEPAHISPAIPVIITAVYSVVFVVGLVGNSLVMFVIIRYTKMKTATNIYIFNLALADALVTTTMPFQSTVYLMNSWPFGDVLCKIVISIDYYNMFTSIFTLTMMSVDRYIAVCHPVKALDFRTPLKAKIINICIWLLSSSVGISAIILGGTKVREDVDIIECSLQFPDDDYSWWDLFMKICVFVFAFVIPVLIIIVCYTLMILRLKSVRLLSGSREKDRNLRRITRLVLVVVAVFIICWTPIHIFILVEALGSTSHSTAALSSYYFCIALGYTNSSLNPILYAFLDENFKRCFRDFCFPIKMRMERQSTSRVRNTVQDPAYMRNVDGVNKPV

The subject of assay [3] is Sigma 2 receptor. As to the kind of experiment: Ratio of binding affinity towards guinea-pig brain […] receptor to rat liver sigma-2 receptor.
For assay [4], the target named is Sigma 2 receptor. As to the kind of experiment: Ability to inhibit [3H](+)-DTG binding to rat liver Sigma receptor type 2 in presence of dextrallorphan. The essentials: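 Rat liver membranes (male Sprague–Dawley, 150–200 g; Tris/sucrose homogenisation, differential centrifugation, 25 °C preincubation). 160 μg protein with 5 nM [3H]DTG plus 1 μM dextrallorphan to mask σ1, 50 mM Tris-HCl pH 8.0, 120 min at 25 °C. Nonspecific with 10 μM haloperidol. Filtration. 12 concentrations (0.05–10 000 or 0.5–100 000 nM); Ki via Cheng–Prusoff with Scatchard Kd; 2–3 experiments in duplicate, ±SEM.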

Assay [5] can be described thus: Ability to inhibit [3H](+)-pentazocine binding to guinea pig brain Sigma receptor type 1.

Chain of Delta-type opioid receptor (P33533 whole entry): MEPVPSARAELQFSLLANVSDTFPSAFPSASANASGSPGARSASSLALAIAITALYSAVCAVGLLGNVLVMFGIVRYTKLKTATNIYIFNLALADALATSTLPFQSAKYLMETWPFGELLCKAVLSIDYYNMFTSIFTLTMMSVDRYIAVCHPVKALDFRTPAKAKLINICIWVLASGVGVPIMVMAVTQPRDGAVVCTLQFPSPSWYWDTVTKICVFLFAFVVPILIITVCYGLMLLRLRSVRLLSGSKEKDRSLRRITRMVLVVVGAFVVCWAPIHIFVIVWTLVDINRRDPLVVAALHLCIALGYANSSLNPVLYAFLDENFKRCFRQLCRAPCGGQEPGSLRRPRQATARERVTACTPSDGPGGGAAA
Chain of Mu-type opioid receptor (P33535 whole entry): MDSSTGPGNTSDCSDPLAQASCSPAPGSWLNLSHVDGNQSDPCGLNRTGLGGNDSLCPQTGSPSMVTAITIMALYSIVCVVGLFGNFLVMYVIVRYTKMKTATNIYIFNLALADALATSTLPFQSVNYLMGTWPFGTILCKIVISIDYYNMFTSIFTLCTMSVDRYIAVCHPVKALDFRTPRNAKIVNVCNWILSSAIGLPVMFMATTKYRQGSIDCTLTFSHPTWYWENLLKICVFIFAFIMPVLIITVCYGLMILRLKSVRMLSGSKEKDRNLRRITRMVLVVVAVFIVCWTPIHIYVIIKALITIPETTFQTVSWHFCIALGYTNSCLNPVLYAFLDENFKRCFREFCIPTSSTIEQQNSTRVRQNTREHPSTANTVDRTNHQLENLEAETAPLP

Take `CN1CCC2(c3cccc(O)c3)CC(=O)CC1C2` (single isomer, unassigned; (+)): the inhibition constant (Ki) at Mu-type opioid receptor was determined as 35.5 nM; in assay [1], 505 nM; in assay [2] it was 2540 nM.
Turning to `CN1CCC2(c3cccc(O)c3)CC(=O)/C(=C/c3cccc(Cl)c3)C1C2` (stereo in doubt; (-)-7) [listing 1 of 2 here], in the assay on Sigma 2 receptor [3], the Ratio turned out to be 0.25.
As for `CN1CCC2(c3cccc(O)c3)CC(=O)/C(=C/c3ccc(Cl)c(Cl)c3)C1C2` (stereo in doubt; 3), the Ki on Sigma 2 receptor [4] came out at 71.8 nM; in assay [5], 65.3 nM.
Regarding `CN1CCC2(c3cccc(O)c3)CC(=O)/C(=C/c3ccc4ccccc4c3)C1C2` (stereo not drawn), the Ki on Sigma 2 receptor [4] is 80.2 nM; on Mu-type opioid receptor it was 2.2 nM; in assay [1], 142 nM; in assay [2] it was more than 500 nM. Moreover, the Ratio in the assay on Sigma 2 receptor [3] amounted to 0.21.
For `CN1CCC2(c3cccc(O)c3)CC(=O)CC1C2` (stereo in doubt; (-)-1), at Sigma 2 receptor [4], the Ki came out at 25 nM.
With `COc1cccc(C23CCN(C)C(C2)/C(=C\c2ccccc2)C(=O)C3)c1` (single isomer, unassigned; (+)) [listing 1 of 2 here], the Ki on Sigma 2 receptor [4] was 52 nM; in assay [2] it was more than 500 nM.
Consider `COc1cccc(C23CCN(C)C(C2)/C(=C\c2ccccc2)C(=O)C3)c1` (stereo in doubt; 10) [listing 1 of 2 here], for which the Ki on Sigma 2 receptor [4] was 81.7 nM; at Mu-type opioid receptor, more than 250 nM; in assay [1] it was more than 500 nM; in assay [2] it was more than 1000 nM; in assay [5] it was 138 nM.
With `COc1cccc(/C=C2/C(=O)CC3(c4cccc(O)c4)CCN(C)C2C3)c1` (stereo in doubt; 6) [listing 1 of 2 here], the Ratio in the assay on Sigma 2 receptor [3] was 0.18.
On to `CN1CCC2(c3cccc(O)c3)CC(=O)/C(=C/c3ccccc3)C1C2` (stereo in doubt; (-)-2) [listing 1 of 2 here], for which the inhibition constant Ki turned out to be 154 nM on Sigma 2 receptor [4], 392 nM at Mu-type opioid receptor, 1990 nM in assay [1] and 889 nM in assay [2].
On to `COc1cccc(/C=C2/C(=O)CC3(c4cccc(O)c4)CCN(C)C2C3)c1` (single isomer, unassigned; (-)) [listing 1 of 2 here], for which the Ki at Sigma 2 receptor [4] was 46.3 nM; at Mu-type opioid receptor, 31.4 nM; in assay [1], more than 400 nM.
Consider `CN1CCC2(c3cccc(O)c3)CC(=O)/C(=C/c3ccc(Cl)c(Cl)c3)C1C2` (single isomer, unassigned; (-)), for which the results for the Ki (on Sigma 2 receptor [4]; on Mu-type opioid receptor; in assay [1]) were 35.5 nM, 45.1 nM and more than 500 nM, respectively.
Consider `COc1ccc(/C=C2/C(=O)CC3(c4cccc(O)c4)CCN(C)C2C3)cc1` (single isomer, unassigned; (+)) [listing 1 of 2 here], for which, in the assay with Sigma 2 receptor [3], the Ratio came out at 88.
On to `CN1CCC2(c3cccc(O)c3)CC(=O)/C(=C/c3ccccc3)C1C2` (single isomer, unassigned; (+)) [listing 1 of 2 here], for which the Ratio in the assay on Sigma 2 receptor [3] was 79.
In the case of `CN1CCC2(c3cccc(O)c3)CC(=O)/C(=C/c3ccc(Cl)cc3)C1C2` (stereo in doubt; 5) [listing 1 of 2 here], the results for the Ki (at Sigma 2 receptor [4]; on Mu-type opioid receptor; in assay [1]) were 9.5 nM, 21.6 nM and more than 1000 nM, respectively.
Taken in the same sequence, the figures for `COc1ccc(/C=C2/C(=O)CC3(c4cccc(O)c4)CCN(C)C2C3)cc1` (stereo in doubt; 4) [listing 1 of 2 here] were 35 nM, 4.1 nM and 7.1 nM.
Turning to `COc1cccc(/C=C2/C(=O)CC3(c4cccc(O)c4)CCN(C)C2C3)c1` (stereo in doubt; 6) [listing 2 of 2 here], the Ki is 44.3 nM on Sigma 2 receptor [4], 11.8 nM on Mu-type opioid receptor, more than 400 nM in assay [1] and more than 500 nM in assay [2].
With `CN1CCC2(c3cccc(O)c3)CC(=O)/C(=C/c3cccc(I)c3)C1C2` (stereo not drawn), the Ki at Sigma 2 receptor [4] was 24 nM; at Mu-type opioid receptor, 9.1 nM; in assay [1], 141 nM; in assay [2], more than 500 nM. Further, in the assay on Sigma 2 receptor [3], the Ratio was 68.
As to `CN1CCC2(c3cccc(O)c3)CC(=O)/C(=C/c3ccc(Cl)cc3)C1C2` (stereo in doubt; (+)-5) [listing 1 of 2 here], the Ratio in the assay with Sigma 2 receptor [3] came out at 119.
In the case of `CN1CCC2(c3cccc(O)c3)CC(=O)/C(=C/c3ccc(Cl)c(Cl)c3)C1C2` (single isomer, unassigned; (+)), the Ki was determined as 13.4 nM on Sigma 2 receptor [4], 4.5 nM at Mu-type opioid receptor and 271 nM in assay [1].
On to `CN1CCC2(c3cccc(O)c3)CC(=O)/C(=C/c3cccc(Cl)c3)C1C2` (stereo in doubt; (-)-7) [listing 2 of 2 here], for which the Ki on Sigma 2 receptor [4] is 123 nM; at Mu-type opioid receptor, 47.6 nM; in assay [1] it was 386 nM; in assay [2], more than 500 nM.
For the compound `COc1ccc(/C=C2/C(=O)CC3(c4cccc(O)c4)CCN(C)C2C3)cc1` (single isomer, unassigned; (+)) [listing 2 of 2 here], the Ki at Sigma 2 receptor [4] was 21.6 nM; at Mu-type opioid receptor it was 3.9 nM; in assay [1], 127 nM; in assay [2] it was more than 500 nM.
Consider `COc1cccc(/C=C2/C(=O)CC3(c4cccc(O)c4)CCN(C)C2C3)c1` (single isomer, unassigned; (-)) [listing 2 of 2 here], for which, in the assay on Sigma 2 receptor [3], the Ratio worked out at 0.12.
Regarding `CN1CCC2(c3cccc(O)c3)CC(=O)/C(=C/c3cccc(Cl)c3)C1C2` (stereo in doubt; (+)-7) [listing 1 of 2 here], the inhibition constant Ki is 22.4 nM on Sigma 2 receptor [4], 11.8 nM on Mu-type opioid receptor, 217 nM in assay [1] and more than 500 nM in assay [2].
For the compound `CN1CCC2(c3cccc(O)c3)CC(=O)/C(=C/c3ccc(Cl)cc3)C1C2` (single isomer, unassigned; (-)) [listing 1 of 2 here], the Ratio with Sigma 2 receptor [3] was 0.69.
Regarding `COc1cccc(/C=C2/C(=O)CC3(c4cccc(O)c4)CCN(C)C2C3)c1` (single isomer, unassigned; (+)) [listing 1 of 2 here], the Ki on Sigma 2 receptor [4] came to 38.2 nM; at Mu-type opioid receptor it was 12.6 nM; in assay [1] it was 175 nM.
On to `COc1cccc(C23CCN(C)C(C2)/C(=C\c2ccccc2)C(=O)C3)c1` (stereo in doubt; 10) [listing 2 of 2 here], for which, in the assay with Sigma 2 receptor [3], the Ratio came out at 1.7.
Still for that read-out and setting: to `CN1CCC2(c3cccc(O)c3)CC(=O)/C(=C/c3cccc(Cl)c3)C1C2` (stereo in doubt; (+)-7) [listing 2 of 2 here] belongs 138.
In the case of `CN1CCC2(c3cccc(O)c3)CC(=O)/C(=C/c3ccc(Cl)cc3)C1C2` (stereo in doubt; (+)-5) [listing 2 of 2 here], the Ki at Sigma 2 receptor [4] is 6.4 nM; at Mu-type opioid receptor, 6.4 nM; in assay [1], 336 nM.
For `CN1CCC2(c3cccc(O)c3)CC(=O)/C(=C/C3CC3)C1C2` (stereo not drawn), the Ki at Sigma 2 receptor [4] was 356 nM; on Mu-type opioid receptor, 11.2 nM; in assay [1], more than 1000 nM; in assay [2] it was more than 500 nM. Further, the Ratio in the assay on Sigma 2 receptor [3] stood at 0.18.
For the compound `CN1CCC2(c3cccc(O)c3)CC(=O)/C(=C/c3ccc(Cl)cc3)C1C2` (single isomer, unassigned; (-)) [listing 2 of 2 here], the Ki at Sigma 2 receptor [4] was 26.5 nM; on Mu-type opioid receptor, 48.2 nM; in assay [1], more than 500 nM; in assay [2] it was more than 500 nM.
Consider `CN1CCC2(c3cccc(O)c3)CC(=O)/C(=C/c3ccccc3)C1C2` (single isomer, unassigned; (+)) [listing 2 of 2 here], for which the Ki on Sigma 2 receptor [4] came to 16.5 nM; at Mu-type opioid receptor it was 37.6 nM; in assay [1] it was 735 nM; in assay [2], 1090 nM.
For the compound `CN1CCC2(c3cccc(O)c3)CC(=O)/C(=C/c3ccc(I)cc3)C1C2` (single isomer, unassigned; (+)), the Ki is 52.6 nM at Sigma 2 receptor [4], 26.7 nM on Mu-type opioid receptor, 321 nM in assay [1] and more than 1000 nM in assay [2]. The Ratio in the assay with Sigma 2 receptor [3] came out at 32.
In the case of `COc1ccc(/C=C2/C(=O)CC3(c4cccc(O)c4)CCN(C)C2C3)cc1` (single isomer, unassigned; (-)) [listing 1 of 2 here], the Ki on Sigma 2 receptor [4] is 81.3 nM; on Mu-type opioid receptor, 27 nM; in assay [1], more than 500 nM.
For the compound `CN1CCC2(c3cccc(O)c3)CC(=O)/C(=C/c3ccccc3)C1C2` (stereo in doubt; 2) [listing 1 of 2 here], the Ki on Sigma 2 receptor [4] was found to be 37 nM; in assay [5], 23.3 nM.
For the compound `CN1CCC2(c3cccc(O)c3)CC(=O)/C(=C/c3ccc(Cl)cc3)C1C2` (stereo in doubt; 5) [listing 2 of 2 here], the Ratio with Sigma 2 receptor [3] came out at 4.
Turning to `CN1CCC2(c3cccc(O)c3)CC(=O)/C(=C/c3cccc(Cl)c3)C1C2` (stereo in doubt; 7) [listing 1 of 2 here], the Ratio with Sigma 2 receptor [3] came out at 1.5.
In the case of `CN1CCC2(c3cccc(O)c3)CC(=O)/C(=C/c3cccc(Cl)c3)C1C2` (stereo in doubt; 7) [listing 2 of 2 here], the inhibitory constant (Ki) at Sigma 2 receptor [4] stood at 34.5 nM; at Mu-type opioid receptor it was 23.2 nM; in assay [1], 222 nM; in assay [2], 246 nM.
Turning to `CN1CCC2(c3cccc(O)c3)CC(=O)/C(=C/c3ccccc3)C1C2` (stereo in doubt; 2) [listing 2 of 2 here], the Ratio with Sigma 2 receptor [3] is 0.63.
Same read-out and setting: the result for `COc1ccc(/C=C2/C(=O)CC3(c4cccc(O)c4)CCN(C)C2C3)cc1` (single isomer, unassigned; (-)) [listing 2 of 2 here] reads 0.1; that for `CN1CCC2(c3cccc(O)c3)CC(=O)/C(=C/c3ccccc3)C1C2` (stereo in doubt; (-)-2) [listing 2 of 2 here], 0.06.
The same measure, in the same setting: the result for `COc1cccc(C23CCN(C)C(C2)/C(=C\c2ccccc2)C(=O)C3)c1` (single isomer, unassigned; (+)) [listing 2 of 2 here] reads 2.8.
For the compound `COc1ccc(/C=C2/C(=O)CC3(c4cccc(O)c4)CCN(C)C2C3)cc1` (stereo in doubt; 4) [listing 2 of 2 here], the Ratio in the assay with Sigma 2 receptor [3] worked out at 0.53.
As for `COc1cccc(/C=C2/C(=O)CC3(c4cccc(O)c4)CCN(C)C2C3)c1` (single isomer, unassigned; (+)) [listing 2 of 2 here], in the assay on Sigma 2 receptor [3], the Ratio was 157.

The term Ki denotes a measure of affinity in units of concentration, obtained from inhibition or displacement.
